Data taken from ChEMBL document CHEMBL1156767, “Indol-3-ylcycloalkyl ketones: effects of N1 substituted indole side chain variations on CB(2) cannabinoid receptor activity” (J Med Chem, 2010).

What was measured:
[1] = target: T1, Cannabinoid receptor 2 (Homo sapiens, UniProt P34972); assay: Displacement of [3H]CP-55940 from human recombinant CB2 receptor expressed in HEK293 cells; format: cell-based
[2] = target: Cannabinoid receptor 1 (Homo sapiens, UniProt P21554); assay: Displacement of [3H]CP-55940 from human recombinant CB1 receptor expressed in CHO cells; format: cell-based; settings: read-out: Ki
Chain of Cannabinoid receptor 1 (P21554 whole entry): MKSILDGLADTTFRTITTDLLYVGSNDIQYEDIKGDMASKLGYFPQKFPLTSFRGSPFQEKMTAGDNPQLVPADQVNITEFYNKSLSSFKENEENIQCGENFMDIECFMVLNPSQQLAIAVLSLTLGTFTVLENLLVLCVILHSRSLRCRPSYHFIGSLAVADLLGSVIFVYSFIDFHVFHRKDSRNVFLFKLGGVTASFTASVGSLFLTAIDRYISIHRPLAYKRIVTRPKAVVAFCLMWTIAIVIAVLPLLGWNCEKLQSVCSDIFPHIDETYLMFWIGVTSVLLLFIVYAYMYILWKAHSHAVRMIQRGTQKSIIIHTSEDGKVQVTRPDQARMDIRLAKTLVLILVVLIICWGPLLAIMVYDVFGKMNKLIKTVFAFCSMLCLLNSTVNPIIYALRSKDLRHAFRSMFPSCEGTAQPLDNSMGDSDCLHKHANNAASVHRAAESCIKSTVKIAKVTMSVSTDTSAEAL

[3] = species: Homo sapiens; assay: Selectivity ratio of Ki for human recombinant CB1 receptor to Ki for human recombinant CB2 receptor
Summary of the method: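 Membranes were from HEK cells stably expressing human CB2 and CHO cells stably expressing human CB1. Competition was run against 0.5 nM [3H]CP-55,940 in 50 mM Tris-HCl pH 7.4, 2.5 mM EDTA, 5 mM MgCl2, 0.05% fatty-acid-free BSA, for 90 min at 30 °C, then filtered. Nonspecific binding was set with 10 μM unlabeled CP-55,940. Ki came from one-site fits. Mean ± SEM, ≥3 experiments in duplicate.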

[4] = target: T1, Cannabinoid receptor 2; assay: Agonist activity at human recombinant CB2 receptor expressed in HEK293 cells coexpressing Galphaq/o5 assessed as calcium mobilization by FLIPR assay; format: functional, cell-based
Summary of the method: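 HEK cells stably coexpressing human CB2 and chimeric Gαq/o5 were seeded at 75 000 cells/well the day before and loaded with no-wash calcium dye. Mean ± SEM, ≥3 experiments in duplicate.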

[5] = target: T1, Cannabinoid receptor 2; assay: Agonist activity at human recombinant CB2 receptor expressed in HEK293 cells coexpressing Galphaq/o5 assessed as calcium mobilization by FLIPR assay relative to CP-55940; format: functional, cell-based
Summary of the method: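 HEK cells stably coexpressing human CB2 and chimeric Gαq/o5 were seeded at 75 000 cells/well the day before and loaded with no-wash calcium dye. […] Mean ± SEM, ≥3 experiments in duplicate.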

T1 sequence (P34972 whole entry): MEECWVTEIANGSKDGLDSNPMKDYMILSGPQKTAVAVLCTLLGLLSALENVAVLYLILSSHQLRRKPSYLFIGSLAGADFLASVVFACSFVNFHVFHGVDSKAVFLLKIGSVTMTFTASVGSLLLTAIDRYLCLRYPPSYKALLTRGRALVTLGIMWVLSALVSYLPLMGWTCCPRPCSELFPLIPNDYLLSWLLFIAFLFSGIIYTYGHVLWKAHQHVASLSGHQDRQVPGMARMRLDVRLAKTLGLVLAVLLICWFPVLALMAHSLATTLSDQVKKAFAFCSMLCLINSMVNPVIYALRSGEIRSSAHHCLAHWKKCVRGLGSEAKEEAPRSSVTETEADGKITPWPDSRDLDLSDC

Compound	Ki ([1]; read-out: Ki) [nM]	Ki ([1]; read-out: pKi (converted)) [nM]	Ki [2] [nM]	Ratio Ki [3]	EC50 [4] [nM]	Activity [5] [%]	pKi ([1]; hek293)	Ki ([1]; hek293, read-out: Ki) [nM]
CC1(C)C(C(=O)c2cn(CCN3CCCC3=O)c3ccccc23)C1(C)C	55	53.7	> 10000	> 182	55	97	–	–
O=C(c1cn(CCN2CCOCC2)c2ccccc12)C1CCCCCC1	11	–	362	33	31	48	–	–
CC1(C)C(C(=O)c2cn(CCN3CCNCC3)c3ccccc23)C1(C)C	> 1000	–	> 10000	–	2200	30	< 6	–
CC1(C)C(C(=O)c2cn(CCc3ccccn3)c3ccccc23)C1(C)C	68	–	1900	28	542	59	–	–
CC1(C)C(C(=O)c2cn(C[C@@H]3CCCO3)c3ccccc23)C1(C)C	3.3	–	220	67	14	117	–	–
Cc1ncsc1CCn1cc(C(=O)C2C(C)(C)C2(C)C)c2ccccc21	18	–	2000	111	49	49	–	–
CC1(C)C(C(=O)c2cn(CCCCCO)c3ccccc23)C1(C)C	0.71	–	680	958	11	79	–	–
CC1(C)C(C(=O)c2cn(C[C@H]3CCCO3)c3ccccc23)C1(C)C	3.8	–	720	189	11	99	–	–
CC1(C)C(C(=O)c2cn(CCC3CCNCC3)c3ccccc23)C1(C)C	> 1000	–	> 10000	–	–	–	< 6	–
CN1CCC(CCn2cc(C(=O)C3C(C)(C)C3(C)C)c3ccccc32)CC1	> 1000	–	> 10000	–	–	–	< 6	–
CC1(C)C(C(=O)c2cn(Cc3cccnc3)c3ccccc23)C1(C)C	30	–	2030	68	75	103	–	–
O=C(c1cn(CCN2CCOCC2)c2ccccc12)C12CC3CC(CC1C3)C2	23	–	> 10000	> 435	68	66	–	–
CC1(C)C(C(=O)c2cn(Cc3ccccc3)c3ccccc23)C1(C)C	8.2	–	210	26	93	59	–	–
CC1(C(=O)c2cn(CC3CCOCC3)c3ccccc23)CC(F)(F)C1(F)F (stereo not drawn)	47	–	1450	31	197	46	–	–
CC1(C)C(C(=O)c2cn(CCN3C(=O)CCC3=O)c3ccccc23)C1(C)C	170	–	> 10000	> 59	77	34	–	–
CC1(C(=O)c2cn(CCN3CCOCC3)c3ccccc23)CC1(Cl)Cl (stereo not drawn)	> 1000	–	> 10000	–	716	33	< 6	–
CC1(C)C(C(=O)c2cn(CC3CCOC3)c3ccccc23)C1(C)C (stereo not drawn)	0.14	0.49	630	4500	6	102	–	–
CC1(C)C(C(=O)c2cn(CC3OCCO3)c3ccccc23)C1(C)C	1	–	280	280	7	133	–	–
CCCn1cc(C(=O)C2C(C)(C)C2(C)C)c2ccccc21	9.2	–	4300	467	36	114	–	–

Compound	Ki ([1]; read-out: Ki) [nM]	Ki ([1]; read-out: pKi (converted)) [nM]	Ki [2] [nM]	Ratio Ki [3]	EC50 [4] [nM]	Activity [5] [%]	pKi ([1]; hek293)	Ki ([1]; hek293, read-out: Ki) [nM]
CC(C)[C@H]1CC[C@H](C(=O)c2cn(CCN3CCOCC3)c3ccccc23)CC1	190	–	> 10000	> 53	> 10000	–	–	–
CC1(C)C(C(=O)c2cn(CCc3cccs3)c3ccccc23)C1(C)C	2.8	–	700	250	96	86	–	–
CC(=O)CCCCn1cc(C(=O)C2C(C)(C)C2(C)C)c2ccccc21	0.99	–	380	384	6	89	–	–
O=C(c1cn(CC2CCOCC2)c2ccccc12)C12CC3CC(CC(C3)O1)C2	5.9	–	538	91	8	97	–	–
CC1(C)C(C(=O)c2cn(CCC(N)=O)c3ccccc23)C1(C)C	220	–	> 10000	–	294	107	–	–
CC1(C)C(C(=O)c2cn(CCN3CCCC3)c3ccccc23)C1(C)C	5.8	–	> 10000	> 1720	70	84	–	–
CC1(C)C(C(=O)c2cn(CCCN3CCOCC3)c3ccccc23)C1(C)C	> 1000	–	> 10000	–	1520	56	< 6	–
CC1(C)C(C(=O)c2cn(CCC3CCOCC3)c3ccccc23)C1(C)C	2.8	–	92	33	15	90	–	–
CC1(C)C(C(=O)c2cn(Cc3ccncc3)c3ccccc23)C1(C)C	3.7	–	48	13	30	99	–	–
O=C(c1cn(CCN2CCOCC2)c2ccccc12)C1CCCC1	–	> 1000	> 10000	–	819	35	–	> 1000
CC1(C)C(C(=O)c2cn(CCc3ccncc3)c3ccccc23)C1(C)C	31	–	2200	71	162	100	–	–
CN1CCN(CCn2cc(C(=O)C3C(C)(C)C3(C)C)c3ccccc32)CC1	> 1000	–	2150	–	–	–	< 6	–
CCCCn1cc(C(=O)C2C(C)(C)C2(C)C)c2ccccc21	2	–	91	46	5	102	–	–
CC1(C)C(C(=O)c2cn(CCN)c3ccccc23)C1(C)C	> 1000	–	> 10000	–	> 10000	–	< 6	–
CN1CCCC1CCn1cc(C(=O)C2C(C)(C)C2(C)C)c2ccccc21 (stereo not drawn)	> 1000	–	> 10000	–	–	–	< 6	–
O=C(c1cn(CCN2CCOCC2)c2ccccc12)C1CCC1	–	> 1000	> 10000	–	> 10000	–	–	> 1000
CC1(C)C(C(=O)c2cn(CCC(=O)O)c3ccccc23)C1(C)C	> 1000	–	> 10000	–	–	–	< 6	–
CC1(C)C(C(=O)c2cn(C(=O)CC3CCOCC3)c3ccccc23)C1(C)C	> 1000	–	> 10000	–	–	–	< 6	–
CN1CCCCC1Cn1cc(C(=O)c2cc([N+](=O)[O-])ccc2I)c2ccccc21 (stereo not drawn)	–	–	–	110	–	–	7.94	–
